Legend:
[1] = biological target: Sigma non-opioid intracellular receptor 1 (Rattus norvegicus, UniProt Q9R0C9); experiment: Displacement of (+)-[3H]pentazocine from sigma 1 receptor in rat brain membranes by competitive binding assay; assay type: cell membranes
In short: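 Sigma-1 competition binding used rat brain membranes as receptor material with (+)-[3H]pentazocine as radioligand. Ki was derived by Cheng–Prusoff from at least three independent experiments, each in triplicate, and is reported as mean ± SD.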

[2] = Displacement of [3H]ditolylguanidine from sigma 2 receptor in rat liver membrane by competitive binding assay; assay type: cell membranes
In short: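 Sigma-2 competition binding used rat liver membranes with [3H]ditolylguanidine as radioligand. 10 µM dextrallorphan was present to mask sigma-1 sites. Ki was derived by Cheng–Prusoff from at least three independent experiments, each in triplicate, and is reported as mean ± SD.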

Sequence of Sigma non-opioid intracellular receptor 1 (Q9R0C9 whole entry): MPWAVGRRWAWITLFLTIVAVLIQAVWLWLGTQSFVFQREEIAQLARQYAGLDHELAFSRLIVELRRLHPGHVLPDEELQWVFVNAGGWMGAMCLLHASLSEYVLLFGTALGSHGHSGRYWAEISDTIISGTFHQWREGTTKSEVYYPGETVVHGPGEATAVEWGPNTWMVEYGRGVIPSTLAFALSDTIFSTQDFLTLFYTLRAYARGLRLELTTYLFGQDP

Work on `Cc1ccc(CN2CCN(Cc3ccc4c(c3)OCO4)CC2)cc1` yielded a Ki [1] of 0.91 nM and a Ki [2] of 49.8 nM.
`Brc1ccc(CN2CCN(Cc3ccc4c(c3)OCO4)CC2)cc1` gave a Ki [1] of 0.78 nM and a Ki [2] of 40.5 nM.

Source: ChEMBL document CHEMBL1772977, “Synthesis and biological evaluation of novel 4-benzylpiperazine ligands for sigma-1 receptor imaging” (Bioorg Med Chem, 2011)
